The target of data set [1] is Voltage-gated inwardly rectifying potassium channel KCNH2 (Homo sapiens, UniProt Q12809). Kind of data set: Displacement of labeled MK-499 from cloned hERG channel expressed in HEK cells. Type of data set: cell-based, HEK293.
Data set [2] concerns the target Substance-P receptor (Homo sapiens, UniProt P25103). Kind of data set: Displacement of [125I] labeled substance P from human cloned NK1 receptor expressed in CHO cells. Type of data set: cell-based. The method in brief: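 Radioligand displacement assay: [¹²⁵I]-labelled substance P bound to cloned human NK1 receptor expressed in CHO cells, measured as the concentration giving IC50; mean ± SD of three determinations.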
(In general: Displacement assays read how much labelled ligand stays bound in the presence of the test substance.)

For data set [3], the system named is Gerbil, jird. Kind of data set: Inhibition of GR-73632-induced foot tapping in gerbil at 3 mg/kg, po after 1 hr. The data set is classed as functional, Meriones. On the set-up: Activity: scale not given: the % may be the effect or the level left. The settings on record: for Activity: dose 3 mg/kg; for ED50: Meriones, 1 h, read-out: ID50 (the source's name). The method in brief:
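Gerbils dosed orally 1 h before central challenge with the NK1 agonist GR73632, with foot-tapping scored. Plasma drug level at 1 h measured by LC–MS/MS after protein precipitation.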

For data set [4], the system named is Gerbil, jird. Kind of data set: Inhibition of GR-73632-induced foot tapping in po dosed gerbil after 1 hr. The data set is classed as functional. Particulars: Meriones, read-out: ID50 (the source's name). The method in brief: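 Gerbils dosed orally 1 h before central challenge with the NK1 agonist GR73632, with foot-tapping scored. […] Plasma drug level at 1 h measured by LC–MS/MS after protein precipitation.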

A short description of data set [5]: Half life in rat. The settings on record: in vivo. The data set is classed as ADME, organism-based.
The nature of data set [6]: Clearance in rat. The data set is classed as ADME, organism-based. The settings on record: in vivo.

Sequence of Voltage-gated inwardly rectifying potassium channel KCNH2 (Q12809 whole entry): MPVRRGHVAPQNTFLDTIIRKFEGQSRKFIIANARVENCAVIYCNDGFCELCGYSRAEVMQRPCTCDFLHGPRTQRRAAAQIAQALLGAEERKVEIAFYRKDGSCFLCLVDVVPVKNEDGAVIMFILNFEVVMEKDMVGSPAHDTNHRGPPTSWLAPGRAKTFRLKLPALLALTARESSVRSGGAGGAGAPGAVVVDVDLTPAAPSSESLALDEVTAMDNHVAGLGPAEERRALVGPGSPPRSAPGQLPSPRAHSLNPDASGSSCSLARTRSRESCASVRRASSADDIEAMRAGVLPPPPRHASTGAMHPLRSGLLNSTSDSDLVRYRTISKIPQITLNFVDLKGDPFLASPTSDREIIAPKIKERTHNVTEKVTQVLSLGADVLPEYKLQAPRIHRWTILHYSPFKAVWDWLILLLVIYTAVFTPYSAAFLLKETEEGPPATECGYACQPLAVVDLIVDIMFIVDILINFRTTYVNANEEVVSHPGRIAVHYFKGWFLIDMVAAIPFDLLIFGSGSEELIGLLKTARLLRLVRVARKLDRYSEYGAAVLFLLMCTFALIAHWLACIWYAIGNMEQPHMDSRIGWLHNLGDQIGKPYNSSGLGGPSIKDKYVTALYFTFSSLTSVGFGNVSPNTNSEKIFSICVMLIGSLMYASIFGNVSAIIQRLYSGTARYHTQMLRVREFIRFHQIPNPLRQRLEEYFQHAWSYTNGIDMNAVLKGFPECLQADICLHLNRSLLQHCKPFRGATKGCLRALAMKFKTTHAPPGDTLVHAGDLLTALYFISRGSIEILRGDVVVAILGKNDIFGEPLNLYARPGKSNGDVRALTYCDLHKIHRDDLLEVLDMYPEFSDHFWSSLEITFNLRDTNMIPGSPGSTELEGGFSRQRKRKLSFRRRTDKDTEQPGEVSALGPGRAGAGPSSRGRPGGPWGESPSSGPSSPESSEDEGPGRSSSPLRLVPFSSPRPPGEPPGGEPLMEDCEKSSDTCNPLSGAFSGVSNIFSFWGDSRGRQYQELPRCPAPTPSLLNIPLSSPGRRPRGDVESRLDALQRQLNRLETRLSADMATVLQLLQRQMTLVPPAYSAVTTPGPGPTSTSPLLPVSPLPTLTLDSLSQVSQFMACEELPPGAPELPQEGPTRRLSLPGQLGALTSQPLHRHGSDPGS
Sequence of Substance-P receptor (P25103 whole entry): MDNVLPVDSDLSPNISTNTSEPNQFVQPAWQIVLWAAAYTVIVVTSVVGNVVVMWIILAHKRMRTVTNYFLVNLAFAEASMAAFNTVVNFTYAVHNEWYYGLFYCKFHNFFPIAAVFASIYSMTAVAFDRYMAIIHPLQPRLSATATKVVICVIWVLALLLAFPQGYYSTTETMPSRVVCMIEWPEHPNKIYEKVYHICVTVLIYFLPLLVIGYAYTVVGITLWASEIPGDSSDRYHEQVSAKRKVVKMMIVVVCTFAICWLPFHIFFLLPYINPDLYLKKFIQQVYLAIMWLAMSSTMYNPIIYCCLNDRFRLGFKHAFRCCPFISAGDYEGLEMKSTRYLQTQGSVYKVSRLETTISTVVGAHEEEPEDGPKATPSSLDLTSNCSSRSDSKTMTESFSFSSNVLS

By Ki is commonly meant a measure of affinity in units of concentration, obtained from inhibition or displacement. In data set [1], `C[C@@H](O[C@H]1CCC(=O)N(C)[C@@H](C)[C@@H]1c1ccc(F)cc1)c1cc(C(F)(F)F)cc(C(F)(F)F)c1` had an inhibition constant Ki of 6700 nM.

Broadly, the IC50 is the point on the concentration scale where inhibition reaches its midpoint. In data set [2], `C[C@@H]1C[C@H](O[C@H](C)c2cc(C(F)(F)F)cc(C(F)(F)F)c2)[C@@H](c2ccc(F)cc2)CC(=O)N1` displayed an IC50 of 0.41 nM. In data set [3], this compound showed an Activity of 64%.

As for `C[C@@H]1C[C@H](O[C@H](C)c2cc(C(F)(F)F)cc(C(F)(F)F)c2)[C@@H](c2ccc(F)cc2)CNC1=O`, in data set [2], the IC50 came out at 0.23 nM. Besides, in data set [1], the Ki came out at 2400 nM.

With `C[C@@H](O[C@H]1CCn2c(O)nnc2C[C@@H]1c1ccc(F)cc1)c1cc(C(F)(F)F)cc(C(F)(F)F)c1`, the IC50 in data set [2] stood at 0.22 nM. In addition, the Ki in data set [1] was more than 9000 nM. In addition, in data set [3], the ED50 was determined as 0.8 mg/kg.

`C[C@@H](O[C@H]1CCc2nccn2C[C@@H]1c1ccc(F)cc1)c1cc(C(F)(F)F)cc(C(F)(F)F)c1`: the IC50 in data set [2] turned out to be 0.28 nM. In data set [3], this compound came in with an Activity of 4%.

Turning to `C[C@@H]1C[C@H](O[C@H](C)c2cc(C(F)(F)F)cc(C(F)(F)F)c2)[C@@H](c2ccc(F)cc2)CN(C)C1=O`, the Activity in data set [3] was found to be 5%.

In the case of `C[C@@H](O[C@H]1CCNC(=O)C[C@@H]1c1ccc(F)cc1)c1cc(C(F)(F)F)cc(C(F)(F)F)c1`, the IC50 in data set [2] is 0.64 nM. The compound further had a Ki in data set [1] of more than 9000 nM. This compound gave an Activity in data set [3] of 0%.

Compound `C[C@@H](O[C@H]1CCn2ccnc2C[C@@H]1c1ccc(F)cc1)c1cc(C(F)(F)F)cc(C(F)(F)F)c1` gave a Ki in data set [1] of 1400 nM. Further, the Activity in data set [3] is given as 0%.

The half-life is the time in which the quantity being followed falls by half. Usually clearance stands for a measure of how efficiently the substance is removed, as volume per time. In data set [2], `C[C@@H](O[C@H]1CCC(=O)NC[C@@H]1c1ccc(F)cc1)c1cc(C(F)(F)F)cc(C(F)(F)F)c1` registered an IC50 of 0.14 nM. Besides, the ED50 in data set [4] is 1.06 mg/kg. In data set [1], this compound came in with a Ki of more than 9000 nM. For the same compound, the half-life in data set [5] was 5.6 h. The same compound yielded a clearance in data set [6] of 33 mL/min/kg.

`C[C@@H](O[C@H]1CCN(C)C(=O)C[C@@H]1c1ccc(F)cc1)c1cc(C(F)(F)F)cc(C(F)(F)F)c1` gave an IC50 in data set [2] of 0.53 nM. The compound further returned an inhibition constant Ki in data set [1] of more than 9000 nM.

Take `C[C@@H]1C[C@H](O[C@H](C)c2cc(C(F)(F)F)cc(C(F)(F)F)c2)[C@@H](c2ccc(F)cc2)CC(=O)N1C`: the IC50 in data set [2] is 0.49 nM. The Ki in data set [1] was more than 9000 nM. Moreover, in data set [3], the Activity was determined as 8%.

Regarding `C[C@@H]1NC(=O)CC[C@H](O[C@H](C)c2cc(C(F)(F)F)cc(C(F)(F)F)c2)[C@H]1c1ccc(F)cc1`, the Ki in data set [1] was more than 9000 nM.

On to `C[C@@H](O[C@H]1CCC(=O)N(C)C[C@@H]1c1ccc(F)cc1)c1cc(C(F)(F)F)cc(C(F)(F)F)c1`, for which the IC50 in data set [2] was determined as 0.12 nM. The ED50 in data set [3] amounted to 0.64 mg/kg.

Values taken from ChEMBL document CHEMBL1147801, “NK1 antagonists based on seven membered lactam scaffolds” (Bioorg Med Chem Lett, 2006).
